These results are taken from ChEMBL document CHEMBL5104117, “Armeniaspirol analogues with more potent Gram-positive antibiotic activity show enhanced inhibition of the ATP-dependent proteases ClpXP and ClpYQ” (RSC Med Chem, 2022).

Broadly, the MIC is the least concentration at which growth counts as inhibited. By Ki is commonly meant a measure of affinity in units of concentration, obtained from inhibition or displacement.

Assay [1] relates to Staphylococcus aureus. As to the kind of experiment: Antibiotic activity against methicillin-resistant Staphylococcus aureus IA116-USA100 assessed as inhibition of bacterial growth incubated for 16 hrs by microtiter broth dilution method. It is filed as functional. The method in brief:
(§1)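 Microtiter broth dilution assay in liquid medium, run alongside MBC determination, against a Gram-positive panel; the MIC was read as growth inhibition.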

For assay [2], the system named is Staphylococcus aureus. In words: Antibiotic activity against methicillin-resistant Staphylococcus aureus MN8-USA200 assessed as inhibition of bacterial growth incubated for 16 hrs by microtiter broth dilution method. It is filed as functional. In short, it runs like this:
as §1
(In general: Broth dilution looks for growth in wells or tubes with falling amounts of substance.)

Assay [3] deals with Staphylococcus aureus. As to the kind of experiment: Antibiotic activity against methicillin-resistant Staphylococcus aureus LAC-Fitz-USA300 assessed as inhibition of bacterial growth incubated for 16 hrs by microtiter broth dilution method. The assay is classed as functional. In short, it runs like this: as §1
The subject of assay [4] is Staphylococcus aureus. As to the kind of experiment: Antibiotic activity against methicillin-resistant Staphylococcus aureus MW2-USA400 assessed as inhibition of bacterial growth incubated for 16 hrs by microtiter broth dilution method. It is filed as functional. The method in brief: as §1
Assay [5] relates to Enterococcus faecalis. As to the kind of experiment: Antibiotic activity against vancomycin resistant Enterococcus faecalis NJ3 assessed as inhibition of bacterial growth incubated for 16 hrs by microtiter broth dilution method. It is filed as functional. The method in brief:
as §1

Assay [6] concerns Pseudomonas aeruginosa. In words: Antibiotic activity against Pseudomonas aeruginosa PA01 assessed as inhibition of bacterial growth incubated for 16 hrs by microtiter broth dilution method. It is filed as functional.
Assay [7] deals with Staphylococcus aureus. In words: Bacteriostatic activity against methicillin-resistant Staphylococcus aureus IA116-USA100 assessed as inhibition of bacterial growth by microtiter broth dilution method. It is filed as functional, organism-based.
For assay [8], the system named is Staphylococcus aureus. As to the kind of experiment: Bacteriostatic activity against methicillin-resistant Staphylococcus aureus MN8-USA200 assessed as inhibition of bacterial growth by microtiter broth dilution method. It is filed as functional, organism-based.
In assay [9] the test system is Staphylococcus aureus. As to the kind of experiment: Bacteriostatic activity against methicillin-resistant Staphylococcus aureus LAC-Fitz-USA300 assessed as inhibition of bacterial growth by microtiter broth dilution method. The assay is classed as functional, organism-based.
Assay [10] deals with Staphylococcus aureus. As to the kind of experiment: Bacteriostatic activity against methicillin-resistant Staphylococcus aureus MW2-USA400 assessed as inhibition of bacterial growth by microtiter broth dilution method. The assay is classed as functional, organism-based.
Assay [11] relates to Enterococcus faecalis. In words: Bacteriostatic activity against vancomycin resistant Enterococcus faecalis NJ3 assessed as inhibition of bacterial growth by microtiter broth dilution method. It is filed as functional, organism-based.
The test system of assay [12] is Pseudomonas aeruginosa. In words: Bacteriostatic activity against Pseudomonas aeruginosa PA01 assessed as inhibition of bacterial growth by microtiter broth dilution method. It is filed as functional, organism-based.
Assay [13] relates to Staphylococcus aureus. In words: Inhibition of ClpX/ClpP activity in methicillin-resistant Staphylococcus aureus USA300 assessed as increase in urease activation incubated of overnight by phenol red dye based microplate reader analysis. The method in brief:
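Cell-based ClpXP readout in MRSA USA300 grown in Christensen's urea medium with phenol red indicator. ClpXP inhibition raises urease activity, which hydrolyses urea and releases ammonia, and the rising pH turns the medium from yellow to red. Minimum effective concentration (MEC) was taken as the lowest level that raised urease activity above background.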

Assay [14] in a line: Inhibition of C-terminal His tagged Bacillus subtilis ClpY/ClpQ expressed in Escherichia coli BL21 (DE3) using Cbz-Gly-Gly-Leu-AMC as peptide substrate by Cheng-prusoff equation analysis. In short, it runs like this: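 Recombinant purified B. subtilis ClpYQ was used for inhibition kinetics. Peptide hydrolysis of the fluorogenic substrate Cbz-GGL-AMC at 100 μM was followed over a range of compound concentrations to give a dose-response curve.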

Converted amounts (≈) assume the structure as drawn. The source made the active and inactive calls. The calls are words filed in the database; no cut-off is given here.

For the molecule `CCCCCCc1c(O)c(Cl)cc2c1OC1(C2=O)C(Cl)=C(Cl)C(=O)N1Cc1ccccc1` (stereo not given), the MIC in assay [1] was 1 µg/mL (≈ 2.02 µM); in assay [2] it was 1 µg/mL (≈ 2.02 µM); in [3], 1 µg/mL (≈ 2.02 µM); in [4], 2 µg/mL (≈ 4.04 µM); in [5], 2 µg/mL (≈ 4.04 µM); in assay [6], > 32 µg/mL. For the same molecule, the result in [7], in [8], in [9], in assay [10], in assay [11] and in [12] was Active. Moreover, in assay [13], the MEC came out at 0.25 µg/mL. In [14], the Ki stood at 580 nM.

On to `CCCCCCN1C(=O)C(Cl)=C(Cl)C12Oc1c(cc(Cl)c(O)c1C)C2=O` (stereo not given), for which the minimal inhibitory concentration (MIC) was 4 µg/mL (≈ 9.55 µM) in [1]; 4 µg/mL (≈ 9.55 µM) in [2]; 4 µg/mL (≈ 9.55 µM) in assay [3]; 8 µg/mL (≈ 19.1 µM) in [4]; 8 µg/mL (≈ 19.1 µM) in assay [5]; > 32 µg/mL in assay [6]. Moreover, the result in [7], in assay [8], in [9], in assay [10], in [11] and in assay [12] was Active.

Take `Cc1c(O)c(Cl)cc2c1OC1(C2=O)C(Cl)=C(Cl)C(=O)N1Cc1ccc(C(F)(F)F)cc1` (stereo not given): the minimal inhibitory concentration (MIC) in assay [1] was 16 µg/mL (≈ 32.5 µM); in assay [2] it was 16 µg/mL (≈ 32.5 µM); in assay [3], 16 µg/mL (≈ 32.5 µM); in [4] it was 16 µg/mL (≈ 32.5 µM); in [5] it was 32 µg/mL (≈ 65 µM); in assay [6], > 32 µg/mL. Moreover, the outcome in assay [7], in assay [8], in assay [9], in [10], in [11] and in assay [12] was Active.

For the molecule `CCCCCCc1c(O)c(Cl)cc2c1OC1(C2=O)C(Cl)=C(Cl)C(=O)N1Cc1ccc(C)cc1` (stereo not given), the minimum inhibitory concentration (MIC) was 1 µg/mL (≈ 1.97 µM) in assay [1]; 0.5 µg/mL (≈ 0.983 µM) in assay [2]; 0.5 µg/mL (≈ 0.983 µM) in [3]; 0.5 µg/mL (≈ 0.983 µM) in assay [4]; 1 µg/mL (≈ 1.97 µM) in assay [5]; > 32 µg/mL in assay [6]. Besides, the result in [7], in assay [8], in assay [9], in [10], in [11] and in [12] was Active. In addition, the MEC in assay [13] was 0.25 µg/mL. In addition, the affinity in assay [14] corresponds to a Ki of 150 nM.

For `C=CCN1C(=O)C(Cl)=C(Cl)C12Oc1c(cc(Cl)c(O)c1C)C2=O` (stereo not given), the MIC in assay [1], in [2], in [3], in assay [4], in assay [5] and in assay [6] was > 32 µg/mL each time. Also, the result in [7], in [8], in assay [9], in [10], in assay [11] and in assay [12] was Active.

For `CCCCCCCCCCCCN1C(=O)C(Cl)=C(Cl)C12Oc1c(cc(Cl)c(O)c1CCCCCC)C2=O` (stereo not given), the MIC in [1] is 8 µg/mL (≈ 14 µM); in [2] it was 16 µg/mL (≈ 27.9 µM); in assay [3] it was 16 µg/mL (≈ 27.9 µM); in assay [4] it was 8 µg/mL (≈ 14 µM); in [5] it was 8 µg/mL (≈ 14 µM); in assay [6] it was > 32 µg/mL. Further, the result in [7], in assay [8], in assay [9], in assay [10], in assay [11] and in [12] was Active.

For `CCCCCCCCCCCCN1C(=O)C(Cl)=C(Cl)C12Oc1c(cc(Cl)c(O)c1C)C2=O` (stereo not given), the MIC was 2 µg/mL (≈ 3.98 µM) in [1]; 2 µg/mL (≈ 3.98 µM) in [2]; 1 µg/mL (≈ 1.99 µM) in [3]; 2 µg/mL (≈ 3.98 µM) in assay [4]; 0.5 µg/mL (≈ 0.994 µM) in assay [5]; > 32 µg/mL in assay [6]. Besides, the result in assay [7], in [8], in assay [9], in assay [10], in assay [11] and in [12] was Active. In addition, the MEC in assay [13] turned out to be 0.5 µg/mL. Moreover, in assay [14], the Ki turned out to be 1000 nM.

For `Cc1c(O)c(Cl)cc2c1OC1(C2=O)C(Cl)=C(Cl)C(=O)N1Cc1ccccc1` (stereo not given), the minimum inhibitory concentration (MIC) is > 32 µg/mL in assay [1]; > 32 µg/mL in [2]; 32 µg/mL (≈ 75.4 µM) in assay [3]; 32 µg/mL (≈ 75.4 µM) in [4]; > 32 µg/mL in assay [5]; > 32 µg/mL in assay [6]. In addition, the outcome in assay [7], in assay [8], in [9], in assay [10], in assay [11] and in [12] was Active.

As for `CCCCCCc1c(O)c(Cl)cc2c1OC1(C2=O)C(Cl)=C(Cl)C(=O)N1Cc1ccc(C(F)(F)F)cc1` (stereo not given), the minimal inhibitory concentration (MIC) in assay [1] was 2 µg/mL (≈ 3.55 µM); in assay [2], 2 µg/mL (≈ 3.55 µM); in assay [3] it was 2 µg/mL (≈ 3.55 µM); in assay [4], 2 µg/mL (≈ 3.55 µM); in assay [5], 2 µg/mL (≈ 3.55 µM); in [6], > 32 µg/mL. Further, the result in assay [7], in assay [8], in assay [9], in [10], in assay [11] and in assay [12] was Active. Moreover, in assay [13], the MEC was determined as 1 µg/mL. For the same molecule, the affinity in assay [14], expressed as Ki, was 570 nM.

For `C=CCN1C(=O)C(Cl)=C(Cl)C12Oc1c(cc(Cl)c(O)c1CCCCCC)C2=O` (stereo not given), the MIC in assay [1] was 4 µg/mL (≈ 8.99 µM); in assay [2], 4 µg/mL (≈ 8.99 µM); in [3], 4 µg/mL (≈ 8.99 µM); in assay [4], 4 µg/mL (≈ 8.99 µM); in [5], 8 µg/mL (≈ 18 µM); in assay [6] it was > 32 µg/mL. Besides, the result in assay [7], in assay [8], in [9], in assay [10], in assay [11] and in assay [12] was Active.

For the molecule `Cc1c(O)c(Cl)cc2c1OC1(C2=O)C(Cl)=C(Cl)C(=O)N1C` (stereo not given), the minimum inhibitory concentration (MIC) in assay [1], in assay [2], in assay [3], in [4], in assay [5] and in [6] was > 32 µg/mL throughout. In addition, the outcome in assay [7], in assay [8], in assay [9], in assay [10], in assay [11] and in assay [12] was Active.
